≈ marks a conversion by molar mass, not a printed value. Calls of active or inactive are those of the source. The rule behind the calls is not given here.
Assays:
Staphylococcus aureus [1] = assay: Antibacterial activity against Staphylococcus aureus ATCC 29213 after 20 hrs by CLSI based-broth microdilution method; format: functional
Outline: (§1)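 Broth microdilution in cation-adjusted Mueller-Hinton broth. Two-fold serial dilutions from 256 μg/mL down to 0.5 μg/mL. Inoculum approx. 5 × 10^5 CFU/mL. Incubated 20 h at 37 °C. MIC taken as the lowest concentration with no observable growth.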

Streptococcus pneumoniae = assay: Antibacterial activity against Streptococcus pneumoniae ATCC 49619 after 20 hrs by CLSI based-broth microdilution method; format: functional
Outline: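 Streptococci tested in Brain Heart Infusion broth. Two-fold dilutions from 256 to 0.5 μg/mL, inoculum approx. 5 × 10^5 CFU/mL. Incubated 20 h at 37 °C. MIC is the lowest concentration without visible growth.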

Staphylococcus aureus [2] = assay: Antibacterial activity against Staphylococcus aureus ATCC 25923 after 20 hrs by CLSI based-broth microdilution method; format: functional; outline: as §1
Staphylococcus aureus [3] = assay: Inhibition of RNA polymerase in Staphylococcus aureus ATCC 29213 assessed as reduction in total RNA level at 1/4 to 1/8 times MIC by fluorimetric method
Outline: (§2)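 S. aureus ATCC 29213 master culture started at OD600 0.1 at 37 °C with shaking at 175 rpm. At OD600 0.2 it was split and given compound or control at ¼ and ⅛ MIC, plus a drug-free culture. Cells harvested when the control reached OD600 0.6, with volumes normalized to OD600 0.6 equivalent. DNA and RNA measured by Qubit fluorometry, protein by BCA; triplicate.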

Staphylococcus aureus [4] = assay: Inhibition of RNA polymerase in Staphylococcus aureus ATCC 29213 assessed as reduction in total protein level at 1/4 to 1/8 times MIC by fluorimetric method
Staphylococcus aureus [5] = assay: Inhibition of RNA polymerase in Staphylococcus aureus ATCC 29213 assessed as total DNA level at 1/4 to 1/8 times MIC by fluorimetric method; outline: as §2

inhibition (Staphylococcus aureus [3])	inhibition (Staphylococcus aureus [4])	inhibition (Staphylococcus aureus [5])	Structure (SMILES)	MIC (Staphylococcus aureus [1])	MIC (Streptococcus pneumoniae)	MIC (Staphylococcus aureus [2])
			O=C(O)c1cc(C(F)(F)F)ccc1Cc1ccc(Sc2ccc(Cl)c(Cl)c2)c([N+](=O)[O-])c1	8 µg/mL (≈ 15.9 µM)	2 µg/mL (≈ 3.98 µM)	
			O=C(O)c1cccc(C(=O)c2ccc(Sc3ccc(Cl)c(Cl)c3)c([N+](=O)[O-])c2)c1	32 µg/mL (≈ 71.4 µM)	> 256 µg/mL	> 256 µg/mL
			O=C(O)c1ccc(Cl)cc1C(=O)c1ccc(Sc2ccc(Cl)c(Cl)c2)c([N+](=O)[O-])c1	8 µg/mL (≈ 16.6 µM)	8 µg/mL (≈ 16.6 µM)	8 µg/mL (≈ 16.6 µM)
			COc1ccccc1Cc1ccc(Sc2ccc(Cl)c(Cl)c2)c([N+](=O)[O-])c1	> 256 µg/mL	> 256 µg/mL	> 256 µg/mL
			O=C(O)c1cc(C(F)(F)F)ccc1C(=O)c1ccc(Sc2ccc(Cl)c(Cl)c2)c([N+](=O)[O-])c1	8 µg/mL (≈ 15.5 µM)	4 µg/mL (≈ 7.75 µM)	16 µg/mL (≈ 31 µM)
			O=C(O)c1ccccc1C(=O)c1ccc(Sc2ccc(Cl)c(Cl)c2)c([N+](=O)[O-])c1	16 µg/mL (≈ 35.7 µM)	8 µg/mL (≈ 17.8 µM)	16 µg/mL (≈ 35.7 µM)
			COc1ccc(C(=O)O)c(C(=O)c2ccc(Sc3ccc(Cl)c(Cl)c3)c([N+](=O)[O-])c2)c1	8 µg/mL (≈ 16.7 µM)	8 µg/mL (≈ 16.7 µM)	16 µg/mL (≈ 33.5 µM)
			O=C(O)c1ccccc1Cc1ccc(Sc2ccc(Cl)c(Cl)c2)c([N+](=O)[O-])c1	16 µg/mL (≈ 36.8 µM)	16 µg/mL (≈ 36.8 µM)	16 µg/mL (≈ 36.8 µM)
			O=C(O)c1cccc(Cc2ccc(Sc3ccc(Cl)c(Cl)c3)c([N+](=O)[O-])c2)c1	> 256 µg/mL	> 256 µg/mL	> 256 µg/mL
			O=C(O)c1cc(Cl)ccc1Cc1ccc(Sc2ccc(Cl)c(Cl)c2)c([N+](=O)[O-])c1	8 µg/mL (≈ 17.1 µM)	4 µg/mL (≈ 8.53 µM)	8 µg/mL (≈ 17.1 µM)
Active	inactive	inactive	CO[C@H]1/C=C/O[C@@]2(C)Oc3c(C)c(O)c4c(O)c(c(/C=N/N5CCN(C)CC5)c(O)c4c3C2=O)NC(=O)/C(C)=C\C=C\[C@H](C)[C@H](O)[C@@H](C)[C@@H](O)[C@@H](C)[C@H](OC(C)=O)[C@@H]1C			

Reference: ChEMBL document CHEMBL4706572, “Benzyl and benzoyl benzoic acid inhibitors of bacterial RNA polymerase-sigma factor interaction” (Eur J Med Chem, 2020)
